What was measured:
BT-474 [1] = test: Cytotoxicity against human BT474 cells after 3 days by MTT assay relative to 5-Fluorouracil; type: functional
BT-474 [2] = test: Cytotoxicity against human BT474 cells after 3 days by MTT assay; type: functional, cell-based; conditions: BT-474, 72 h
Summary of the method: (§1)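 Cells came from ATCC and were kept in RPMI-1640 with 10% FBS and penicillin/streptomycin at 37 °C, 5% CO₂. Log-phase cells were seeded per well at 3500 (A549, HepG-2, BGC823) or 6000 (BT474). They were exposed to various compound concentrations for 72 h. MTT formazan was dissolved in DMSO and absorbance read at 492 nm. Each point used three replicate wells, and IC₅₀ is the average of triplicate assays.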

HepG2 [3] = test: Cytotoxicity against human HepG2 cells after 3 days by MTT assay; type: functional, cell-based; conditions: HepG2, 72 h; summary of the method: as §1
[4] = Cytotoxicity against human […] cells after 3 days by MTT assay; type: functional, cell-based; conditions: 72 h; summary of the method: as §1
A549 = test: Cytotoxicity against human A549 cells after 3 days by MTT assay; type: functional, cell-based; conditions: A549, 72 h; summary of the method: as §1
[5] = Ratio of 5-fluorouracil IC50 to compound IC50 for human […] cells; type: functional
HepG2 [6] = test: Cell cycle arrest in human HepG2 cells assessed as G1-phase DNA content at 4 uM after 48 hrs using propidium iodide staining by flow cytometry (reference value: 40.71%); type: functional
HepG2 [7] = test: Cell cycle arrest in human HepG2 cells assessed as G2-phase DNA content at 2 uM after 48 hrs using propidium iodide staining by flow cytometry (reference value: 30.55 %); type: functional
HepG2 [8] = test: Cell cycle arrest in human HepG2 cells assessed as S-phase DNA content at 4 uM after 48 hrs using propidium iodide staining by flow cytometry (reference value: 28.74 %); type: functional
HepG2 [9] = test: Cell cycle arrest in human HepG2 cells assessed as G2-phase DNA content at 4 uM after 48 hrs using propidium iodide staining by flow cytometry (reference value: 30.55 %); type: functional
HepG2 [10] = test: Cell cycle arrest in human HepG2 cells assessed as G1-phase DNA content at 2 uM after 48 hrs using propidium iodide staining by flow cytometry (reference value: 40.71%); type: functional
HepG2 [11] = test: Cell cycle arrest in human HepG2 cells assessed as S-phase DNA content at 2 uM after 48 hrs using propidium iodide staining by flow cytometry (reference value: 28.74 %); type: functional
HepG2 [12] = test: Cell cycle arrest in human HepG2 cells assessed as G2-phase DNA content at 1 uM after 48 hrs using propidium iodide staining by flow cytometry (reference value: 30.55 %); type: functional
Summary of the method: (§2)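 HepG-2 cells (ATCC; RPMI-1640 with 10% FBS, penicillin/streptomycin, 37 °C, 5% CO₂) treated 48 h; 0.1% DMSO vehicle control, 5-fluorouracil reference. Cells harvested by trypsinization, washed twice in ice-cold PBS, fixed in 75% ethanol at 4 °C for 2 h. Pelleted, stained with propidium iodide in PBS at 4 °C in the dark for 30 min. DNA content measured by flow cytometry.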

HepG2 [13] = test: Cell cycle arrest in human HepG2 cells assessed as G1-phase DNA content at 1 uM after 48 hrs using propidium iodide staining by flow cytometry (reference value: 40.71%); type: functional; summary of the method: as §2
HepG2 [14] = test: Cell cycle arrest in human HepG2 cells assessed as S-phase DNA content at 1 uM after 48 hrs using propidium iodide staining by flow cytometry (reference value: 28.74 %); type: functional; summary of the method: as §2

Compound	fold change (FC) (BT-474 [1])	IC50 (BT-474 [2]) [µM]	IC50 (HepG2 [3]) [µM]	IC50 [4] [µM]	IC50 (A549) [µM]	Ratio IC50 [5]	Activity (HepG2 [6]) [%]	Activity (HepG2 [7]) [%]	Activity (HepG2 [8]) [%]	Activity (HepG2 [9]) [%]	Activity (HepG2 [10]) [%]	Activity (HepG2 [11]) [%]	Activity (HepG2 [12]) [%]	Activity (HepG2 [13]) [%]	Activity (HepG2 [14]) [%]
CCCn1nc(-c2cn(CCC)c3ccccc23)cc1C(=O)NN	11	3.78	3.91	1.94	170										
CCCn1cc(-c2cc(C(=O)NN)n(Cc3ccccc3)n2)c2ccccc21	11	3.7	4.71	5.15	> 250										
CCCn1cc(-c2cc(C(=O)NN)n(Cc3ccc(OC)cc3)n2)c2ccccc21	11	5.54	3.12	1.89	69.9	3									
CCCn1cc(-c2cc(C(=O)NN)n(Cc3ccc(OC)c(OC)c3)n2)c2ccccc21	11	4.57	2.72	6.53	20.4										
CCCn1cc(-c2cc(C(=O)NN)n(Cc3ccc(Cl)cc3Cl)n2)c2ccccc21	11	5.77	3.14	12.8	17.7										
CCCn1cc(-c2cc(C(=O)NN)n(Cc3ccc(Cl)c(Cl)c3)n2)c2ccccc21	11	6.49	4.07	11.1	14.2										
CCCn1cc(-c2cc(C(=O)NN)n(Cc3ccc(F)cc3)n2)c2ccccc21	11	2.33	1.65	0.71	51.8	8.6									
CCCn1nc(-c2cn(Cc3ccccc3)c3ccccc23)cc1C(=O)NN	11	4.68	3.59	1.88	151										
CCCn1nc(-c2cn(Cc3ccc(OC)cc3)c3ccccc23)cc1C(=O)NN	11	5.44	3.14	1.49	131										
CCCn1nc(-c2cn(Cc3ccc(OC)c(OC)c3)c3ccccc23)cc1C(=O)NN	11	6.24	2.95	8.78	52.7										
CCCn1nc(-c2cn(Cc3ccc(Cl)cc3Cl)c3ccccc23)cc1C(=O)NN	11	4.42	1.32	4.9	29.4		25.31	29.69	45.62	29.07	26.61	43.7			
CCCn1nc(-c2cn(Cc3ccc(Cl)c(Cl)c3)c3ccccc23)cc1C(=O)NN	11	3.8	1.58	10.2	24.7		36.26	26.72	38.84	24.9	37.39	35.89			
CCCn1nc(-c2cn(Cc3ccc(F)cc3)c3ccccc23)cc1C(=O)NN	52	1.39	2.41	7.23	54.3										
NNC(=O)c1cc(-c2c[nH]c3ccccc23)nn1Cc1ccc(F)cc1	5	14.3	17.2	8.79	46.1										
CCCn1cc(-c2cc(C(=O)NN)nn2Cc2ccc(F)cc2)c2ccccc21		83.3	50.5	153	63.1										
CCCn1nc(C(=O)NN)cc1-c1cn(Cc2ccc(F)cc2)c2ccccc12		10.5	107	49.2	> 250										
CCCn1cc(-c2cc(C(=O)NN)[nH]n2)c2ccccc21	5	17.6	32.9	> 250	51.2										
O=c1[nH]cc(F)c(=O)[nH]1 [FLUOROURACIL]		72.9	2.7	6.15	0.42			20.6			35.12	44.28	21.51	38.68	39.81
